Experimental data: ChEMBL document CHEMBL4622989, “From Bacteria to Cancer: A Benzothiazole-Based DNA Gyrase B Inhibitor Redesigned for Hsp90 C-Terminal Inhibition” (ACS Med Chem Lett, 2020)
Activity calls are given as the source filed them. The rule behind the calls is not given here.

Legend:
[1] = molecular target: T1, Heat shock protein HSP90 (Homo sapiens, UniProt P07900+P08238); experiment: Inhibition of HSP90 at C-terminus in human SKBR3 cell lysates assessed as induction of Her2 protein degradation at 0.1 to 10 uM after 24 hrs by Western blot analysis; format: cell-based; conditions: SK-BR-3
Procedure, shortened: (§1)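 SKBr3 breast cancer cells were treated for 24 h and then lysed. Hsp90-dependent client proteins and Hsp70 in the lysates were analysed by Western blot. Geldanamycin at 500 nM served as the reference treatment. Blot images were quantified.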

[2] = molecular target: T1, Heat shock protein HSP90; experiment: Inhibition of HSP90 at C-terminus in human SKBR3 cell lysates assessed as induction of CDK4 protein degradation at 0.1 to 10 uM after 24 hrs by Western blot analysis; format: cell-based; conditions: SK-BR-3; procedure, shortened: as §1
[3] = tested on: MCF7; experiment: Antiproliferative activity against human MCF7 cells assessed as reduction in cell viability; format: functional, cell-based
[4] = tested on: SK-BR-3; experiment: Antiproliferative activity against human SKBR3 cells assessed as reduction in cell viability; format: functional, cell-based
[5] = molecular target: T1, Heat shock protein HSP90; experiment: Inhibition of HSP90 at N-terminus in human SKBR3 cell lysates assessed as induction of heat shock response by measuring increase in HSP70 protein level at 0.1 to 10 uM after 24 hrs by Western blot analysis; format: cell-based; conditions: sk-br-3, 24 h; procedure, shortened: as §1
[6] = molecular target: T1, Heat shock protein HSP90; experiment: Inhibition of HSP90 at C-terminus in human SKBR3 cell lysates assessed as induction of AKT protein degradation at 0.1 to 10 uM after 24 hrs by Western blot analysis; format: cell-based; conditions: SK-BR-3; procedure, shortened: as §1
[7] = molecular target: T1, Heat shock protein HSP90; experiment: Inhibition of HSP90 at C-terminus in human SKBR3 cell lysates assessed as induction of Raf1 protein degradation at 0.1 to 10 uM after 24 hrs by Western blot analysis; format: cell-based; conditions: SK-BR-3; procedure, shortened: as §1
[8] = molecular target: T1, Heat shock protein HSP90; experiment: Inhibition of HSP90 at C-terminus in human SKBR3 cell lysates at 0.5 to 5 times antiproliferative EC50 after 24 hrs by Western blot analysis; format: cell-based; conditions: SK-BR-3; procedure, shortened: as §1

| SMILES | EC50 [3] [µM] | EC50 [4] [µM] | further results |
| --- | --- | --- | --- |
| CCOC(=O)C(=O)Nc1nc2ccc(NC(=O)c3cc4ccccc4[nH]3)cc2s1 | 11.2 | 6.94 |  |
| CCOC(=O)C(=O)Nc1ccc2nc(NC(=O)c3cc4cc(C)ccc4[nH]3)sc2c1 | 10.1 | 2.81 |  |
| CCOC(=O)C(=O)Nc1ccc2nc(NC(=O)c3ccc4c(c3)OCO4)sc2c1 | > 50 | > 50 |  |
| CCOC(=O)C(=O)Nc1ccc2nc(NC(=O)c3cc(Br)c(Br)[nH]3)sc2c1 | > 50 | 2.41 | inhibition [8]: Active |
| CCOC(=O)C(=O)Nc1nc2ccc(NC(=O)c3cc(Br)c(Br)[nH]3)cc2s1 | 10.1 | 3.59 |  |
| CCOC(=O)C(=O)Nc1nc2ccc(NC(=O)c3ccccc3)cc2s1 | > 50 | 9.73 |  |
| Cc1ccc2[nH]c(C(=O)Nc3nc4ccc(NC(=O)C(=O)c5ccccc5)cc4s3)cc2c1 | > 50 | > 50 |  |
| COc1ccc2[nH]c(C(=O)Nc3nc4ccc(NC(=O)C(=O)c5ccccc5)cc4s3)cc2c1 | > 50 | > 50 |  |
| CCOC(=O)C(=O)Nc1ccc2nc(NC(=O)c3cc4cc(CC)ccc4[nH]3)sc2c1 | 25.3 | 20.6 |  |
| CCOC(=O)C(=O)Nc1ccc2nc(NC(=O)c3cc4ccc(OC)cc4[nH]3)sc2c1 | > 50 | 6.7 |  |
| CC(=O)Nc1nc2ccc(NC(=O)c3cc(Br)c(Br)[nH]3)cc2s1 | > 50 | > 50 |  |

More lines, main results first:

| EC50 [3] [µM] | EC50 [4] [µM] | SMILES | further results |
| --- | --- | --- | --- |
| 7.03 | 0.86 | CCOC(=O)C(=O)Nc1ccc2nc(NC(=O)c3cc4cc(OC)ccc4[nH]3)sc2c1 | inhibition [1]: Active; inhibition [2]: Active; inhibition (INH) [5]: Not Active; inhibition [6]: Active; inhibition [7]: Active |
| > 50 | > 50 | CC(=O)C(=O)Nc1ccc2nc(NC(=O)c3cc4ccccc4[nH]3)sc2c1 |  |
| > 50 | 10.7 | CCOC(=O)C(=O)Nc1ccc2nc(NC(=O)c3ccc(OC)cc3)sc2c1 |  |
| 8.99 | 5.41 | CCOC(=O)C(=O)Nc1ccc2nc(NC(=O)c3cc4ccccc4[nH]3)sc2c1 |  |
| > 50 | > 50 | CCOC(=O)C(=O)Nc1ccc2nc(NC(=O)c3ncccn3)sc2c1 |  |
| 41.3 | 27.9 | CCOC(=O)C(=O)Nc1nc2ccc(NC(=O)c3cc(Br)c[nH]3)cc2s1 |  |
